ChEMBL document CHEMBL1126987, “Modulation of GABAA receptor function by benz[e]indenes and phenanthrenes” (J Med Chem, 1993)
Activity calls are given as the source filed them. No cut-off for these calls is given here.

How the values were obtained:
[1] = molecular target: T1, GABA-A receptor; anion channel (Rattus norvegicus) (UniProt O09028+P15431+P18506+P18508+P19969+P20236+P23574+P23576+P28471+P28473+P30191+P62813+P63079+P63138+Q91ZM7+Q9ES14); assay: Percent response without GABA relative to current produced by 1 uM GABA alone in rat hippocampal cells (gated current); assay type: functional, cell-based; settings: Hippocampus
Method in brief: (§1)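 Whole-cell patch clamp on rat hippocampal cells. Current gated by 10 μM compound without GABA is expressed as percent of the current evoked by 1 μM GABA on the same cell.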

[2] = molecular target: T1, GABA-A receptor; anion channel (Rattus norvegicus); assay: (§2) Percent response with 1 uM GABA relative to current produced by 1 uM GABA alone in rat hippocampal cells; assay type: functional, cell-based; settings: Hippocampus
Method in brief: (§3)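 Whole-cell patch clamp on rat hippocampal cells. Current with 1 μM GABA plus 1 μM compound is expressed as percent of the current from 1 μM GABA alone.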

[3] = molecular target: T1, GABA-A receptor; anion channel (Rattus norvegicus); assay: Maximal binding constant (Bmax) determined in Scatchard analysis of 35[S]-TBPS binding.; assay type: protein-complex assay
Method in brief: (§4)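 Scatchard analysis of [35S]-TBPS binding to rat brain membranes, with compounds dissolved in DMSO at a final assay concentration of 0.25%. Run in triplicate with triplicate determinations per point. Kd and Bmax were taken from linear regression of Scatchard-transformed data. TBPS alone vs TBPS plus test compound was compared by Student's t test.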

[4] = molecular target: GABA-A receptor; anion channel; assay: Inhibition of GABA-A receptor by displacement of 35[S]-TBPS; assay type: protein-complex assay, Rattus norvegicus
Method in brief: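 [35S]-TBPS displacement on rat brain membranes, with compounds dissolved in DMSO at a final assay concentration of 0.25%. IC50 was obtained by logistic analysis.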

[5] = molecular target: GABA-A receptor; anion channel; assay: Dissociation constant (Kd) determined in Scatchard analysis of 35[S]-TBPS binding.; assay type: protein-complex assay, Rattus norvegicus; method in brief: as §4
[6] = molecular target: Gamma-aminobutyric acid receptor subunit gamma-1 (Rattus norvegicus) (UniProt P23574); assay: Percent response without GABA relative to current produced by 1 uM GABA alone in rat hippocampal cells (No response); assay type: functional, cell-based; settings: Hippocampus; method in brief: as §1
Gamma-aminobutyric acid receptor subunit gamma-1 (Rattus norvegicus), sequence (P23574 whole entry): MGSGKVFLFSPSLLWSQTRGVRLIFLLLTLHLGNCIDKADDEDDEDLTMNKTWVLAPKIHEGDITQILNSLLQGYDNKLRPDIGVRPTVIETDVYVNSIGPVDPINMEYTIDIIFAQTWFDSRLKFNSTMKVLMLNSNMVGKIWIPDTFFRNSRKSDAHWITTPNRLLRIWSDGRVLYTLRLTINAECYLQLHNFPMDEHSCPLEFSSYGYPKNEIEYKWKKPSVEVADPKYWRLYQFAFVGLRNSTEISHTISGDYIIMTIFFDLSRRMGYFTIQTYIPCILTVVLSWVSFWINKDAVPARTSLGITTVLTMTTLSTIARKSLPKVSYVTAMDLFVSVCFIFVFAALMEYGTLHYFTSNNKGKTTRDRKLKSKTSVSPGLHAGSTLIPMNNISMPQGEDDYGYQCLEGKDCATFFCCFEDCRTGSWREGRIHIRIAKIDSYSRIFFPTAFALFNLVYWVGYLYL

[7] = molecular target: Gamma-aminobutyric acid receptor subunit gamma-1 (Rattus norvegicus) (UniProt P23574); assay: as §2; assay type: functional, cell-based; settings: Hippocampus; method in brief: as §3

Question: How did the Activity [1] turn out when `CC(=O)C1CC[C@H]2[C@@H]3CC[C@H]4C[C@H](O)CC[C@]4(C)[C@H]3CC[C@]12C` (some centres not stated) was run?
Answer: The Activity was 30.

Question: What about the Response [2] of the same compound?
Answer: The Response was 195%.

Question: What about the Bmax (pM (mg of protein)-1) [3] of the same compound?
Answer: The Bmax (pM (mg of protein)-1) was 1.22.

Question: And the IC50 [4]?
Answer: Its IC50 is 0.18 µM.

Question: What about the Kd [5] of the same compound?
Answer: The Kd was less than 0.08 µM.

Question: What does the source list for `C[C@]1(CC#N)CCC2C(CC[C@H]3C[C@H](O)CC[C@]23C)C1` (some centres not stated)?
Answer: Activity [1]: 8; Response [2]: 106%; IC50 [4]: 3.27 µM

Question: `CC(=O)C[C@@]1(C)CCC2C(CC[C@H]3C[C@H](O)CC[C@]23C)C1` (some centres not stated) was tested. Which Activity [1] did it give?
Answer: The Activity was 1.

Question: And the Response [2]?
Answer: Its Response is 113%.

Question: What about the Bmax (pM (mg of protein)-1) [3] of the same compound?
Answer: The Bmax (pM (mg of protein)-1) was 1.15.

Question: What about the IC50 [4] of the same compound?
Answer: The IC50 was 3.98 µM.

Question: What does the source list for `C[C@]12CCC3C[C@H](CCO)CCC3C1CC[C@@H]2C#N` (some centres not stated)?
Answer: Activity [6]: inactive; Response [7]: 346%; IC50 [4]: 4.5 µM

Question: What does the source list for `CC(=O)[C@@]1(C)CCC2C(CC[C@H]3C[C@H](O)CC[C@]23C)C1` (some centres not stated)?
Answer: Response [2]: 108%; IC50 [4]: 7.06 µM

Question: Which results are given for `C[C@]12CCC3C[C@H](CCO)CCC3C1CCC2=O` (some centres not stated)?
Answer: Response [2]: 127%; IC50 [4]: 44.1 µM

Question: With `CC(=O)[C@H]1CCC2C3CC[C@@H](CCO)CC3CC[C@@]21C` (some centres not stated) as the compound, how does the Response [2] read?
Answer: Its Response is 489%.

Question: And the Bmax (pM (mg of protein)-1) [3]?
Answer: The Bmax (pM (mg of protein)-1) was 1.04.

Question: And the IC50 [4]?
Answer: Its IC50 is 5.82 µM.
